Experiments:
HCT-116 = test: Antiproliferative activity against human HCT-116 cells assessed as reduction in cell growth incubated for 72 hrs by MTT assay; type: functional, cell-based; details: HCT-116, 72 h
In short: (§1)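 Log-phase cells seeded at 5 × 10³/well and grown 24 h, then exposed to graded compound concentrations for 72 h. MTT (5 mg/mL) added for 4 h; formazan dissolved in DMSO and absorbance read at 490 nm. IC50 calculated from growth inhibition; means ± SD of triplicate experiments.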

A549 = test: Antiproliferative activity against human A549 cells assessed as reduction in cell growth incubated for 72 hrs by MTT assay; type: functional, cell-based; details: A549, 72 h; in short: as §1
HeLa = test: Antiproliferative activity against human HeLa cells assessed as reduction in cell growth incubated for 72 hrs by MTT assay; type: functional, cell-based; in short: as §1
MCF7 = test: Antiproliferative activity against human MCF7 cells assessed as reduction in cell growth incubated for 72 hrs by MTT assay; type: functional, cell-based; details: MCF7, 72 h; in short: as §1
HepG2 = test: Antiproliferative activity against human HepG2 cells assessed as reduction in cell growth incubated for 72 hrs by MTT assay; type: functional, cell-based; details: HepG2, 72 h; in short: as §1
WI-38 = test: Cytotoxicity against human WI-38 cells assessed as reduction in cell growth incubated for 72 hrs by MTT assay; type: cell-based; details: WI-38, 72 h; in short: as §1
[1] = (§2) Inhibition of pig brain tubulin polymerization by spectrophotometric method; type: tissue-based, Sus scrofa
In short: (§3)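 Pig brain tubulin, purified by three assembly/disassembly cycles and phosphocellulose chromatography, mixed with compound at various concentrations. Buffer: PEM (100 mM PIPES, 1 mM MgCl₂, 1 mM EGTA) with 1 mM GTP and 5% glycerol. Polymerization followed at 37 °C by light scattering at 340 nm; plateau absorbance used for calculation.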

Sus scrofa = species on record: Sus scrofa; test: as §2; type: tissue-based; in short: as §3

| Compound | IC50 (HCT-116) | IC50 (A549) | IC50 (HeLa) | IC50 (MCF7) | IC50 (HepG2) | IC50 (WI-38) | IC50 [1] | inhibition (Sus scrofa) |
| --- | --- | --- | --- | --- | --- | --- | --- | --- |
| COc1ccc2c(N(CCF)c3cc(OC)c(OC)c(OC)c3)n[nH]c2n1 | 0.12 µM | 0.2 µM | 0.012 µM | 0.102 µM | 5.79 µM | 16.5 µM | 55.7 µM | Dose-dependent effect |
| COc1ccc2c(N(c3cc(OC)c(OC)c(OC)c3)C(C)C)n[nH]c2n1 | > 50 µM | > 50 µM | 21.2 µM | > 50 µM | 24.5 µM | 6.04 µM |  |  |
| COc1ccc(/C=C\c2cc(OC)c(OC)c(OC)c2)cc1O [COMBRETASTATIN A4] | 0.029 µM | 0.058 µM | 0.005 µM | 0.034 µM | 0.28 µM | 31.6 µM |  |  |
| COc1ccc2c(Nc3cc(OC)c(OC)c(OC)c3)nn(C(C)C)c2n1 | 12 µM | 31.9 µM | 12.8 µM | 13.2 µM | 20 µM | 4.32 µM |  |  |
| COc1ccc2c(Nc3cc(OC)c(OC)c(OC)c3)nn(C3CCCC3)c2n1 | > 50 µM | > 50 µM | 6.28 µM | 22.4 µM | > 50 µM | 73.8 µM |  |  |
